Results from publication PMC7449315 (Journal for Immunotherapy of Cancer, 2020).

Assay: phase I trial: safety and tolerability
Format: in vivo, human
In short: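 Fifteen patients were dosed orally twice daily (three per cohort, 100–800 mg). AEs, DLTs, physical exams, vital signs, ECGs and laboratory chemistry, hematology and coagulation were recorded from first dose to end of treatment. AEs were graded by the investigator using NCI CTCAE v4.03. DLTs were assessed in cycle 1 (days 1–28): grade ≥3 or immune-related non-hematologic events, and grade ≥4 hematologic events.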

[1] = 800 mg two times per day, one patient

## NS(=O)(=O)[C@H]1CC[C@](F)(CC[C@H]2c3ccccc3-c3cncn32)CC1 [M4112]
600 mg two times per day (n=3)
  Aspartate aminotransferase increased: 0 (0.0) n (%)
  Blood alkaline phosphatase increased: 1 (33.3) n (%)
  Blood creatine phosphokinase increased: 0 (0.0) n (%)
  Blood creatinine increased: 1 (33.3) n (%)
  Cough: 0 (0.0) n (%)
  DLT: no DLTs were observed
  Decreased appetite: 0 (0.0) n (%)
  Dehydration: 1 (33.3) n (%)
  Diarrhea: 2 (66.7) n (%)
  Dyspepsia: 0 (0.0) n (%)
  Dysphagia: 0 (0.0) n (%)
  Fatigue: 1 (33.3) n (%)
  Fever: 0 (0.0) n (%)
  Gamma-glutamyl transferase increased: 1 (33.3) n (%)
  Hypercalcemia: 0 (0.0) n (%)
  Lipase increased: 2 (66.7) n (%)
  Lymphocyte count decreased: 0 (0.0) n (%)
  Maculopapular rash: 0 (0.0) n (%)
  Nausea: 1 (33.3) n (%)
  Palmar-plantar erythrodysesthesia syndrome: 0 (0.0) n (%)
  Platelet count decreased: 0 (0.0) n (%)
  Tumor pain: 1 (33.3) n (%)
  Vomiting: 1 (33.3) n (%)
800 mg
  median probability of a DLT (Bayesian model estimate): 20.5%
  probability of a DLT, 95% credible interval: 3.1%–62.2
800 mg two times per day (n=3)
  Abdominal distension: 0 (0.0) n (%)
  Abdominal pain: 0 (0.0) n (%)
  Alanine aminotransferase increased: 1 (33.3) n (%)
  Amylase increased: 0 (0.0) n (%)
  Anemia of malignant disease: 0 (0.0) n (%)
  Any AE: 3 (100) n (%)
  Any SAE: 1 (33.3) n (%)
  Aspartate aminotransferase increased: 2 (66.7) n (%)
  Blood alkaline phosphatase increased: 1 (33.3) n (%)
  Blood creatine phosphokinase increased: 1 (33.3) n (%)
  Blood creatinine increased: 1 (33.3) n (%)
  Cough: 0 (0.0) n (%)
  Decreased appetite: 1 (33.3) n (%)
  Dehydration: 0 (0.0) n (%)
  Diarrhea: 0 (0.0) n (%)
  Dyspepsia: 0 (0.0) n (%)
  Dysphagia: 0 (0.0) n (%)
  Fatigue: 1 (33.3) n (%)
  Fever: 1 (33.3) n (%)
  Gamma-glutamyl transferase increased: 1 (33.3) n (%)
  Hypercalcemia: 0 (0.0) n (%)
  Lipase increased: 0 (0.0) n (%)
  Lymphocyte count decreased: 1 (33.3) n (%)
  Maculopapular rash: 0 (0.0) n (%)
  Nausea: 1 (33.3) n (%)
  Palmar-plantar erythrodysesthesia syndrome: 0 (0.0) n (%)
  Platelet count decreased: 1 (33.3) n (%)
  Tumor pain: 0 (0.0) n (%)
  Vomiting: 0 (0.0) n (%)
800 mg two times per day, grade 3 allergic dermatitis with fever and hypotension
  time to resolution of the DLT after treatment withdrawal: ≤ 6 h
[1]
  DLT during cycle 1: grade 3 allergic dermatitis
  QT prolongation resulting in dose reduction (not a DLT): grade 2 QT prolongation
Total (N=15)
  Abdominal distension: 2 (13.3) n (%)
  Abdominal pain: 2 (13.3) n (%)
  Alanine aminotransferase increased: 2 (13.3) n (%)
  Amylase increased: 2 (13.3) n (%)
  Anemia of malignant disease: 2 (13.3) n (%)
  Any AE: 15 (100) n (%)
  Any SAE: 3 (20.0) n (%)
  Aspartate aminotransferase increased: 2 (13.3) n (%)
  Blood alkaline phosphatase increased: 2 (13.3) n (%)
  Blood creatine phosphokinase increased: 3 (20.0) n (%)
  Blood creatinine increased: 3 (20.0) n (%)
  Cough: 3 (20.0) n (%)
  Decreased appetite: 3 (20.0) n (%)
  Dehydration: 2 (13.3) n (%)
  Diarrhea: 3 (20.0) n (%)
  Dyspepsia: 2 (13.3) n (%)
  Dysphagia: 2 (13.3) n (%)
  Fatigue: 5 (33.3) n (%)
  Fever: 2 (13.3) n (%)
  Gamma-glutamyl transferase increased: 2 (13.3) n (%)
  Hypercalcemia: 2 (13.3) n (%)
  Lipase increased: 3 (20.0) n (%)
  Lymphocyte count decreased: 2 (13.3) n (%)
  Maculopapular rash: 2 (13.3) n (%)
  Nausea: 4 (26.7) n (%)
  Palmar-plantar erythrodysesthesia syndrome: 2 (13.3) n (%)
  Platelet count decreased: 2 (13.3) n (%)
  Tumor pain: 2 (13.3) n (%)
  Vomiting: 4 (26.7) n (%)
All doses
  deaths during the dose-escalation phase: no deaths reported
All patients (N=15)
  TEAE fatigue: 33.3%
  TEAE nausea: 26.7%
  TEAE vomiting: 26.7%
Doses up to 800 mg two times per day
  MTD: no MTD was defined
In vivo
  RP2D: not established
One patient, 400 mg two times per day cohort, unrelated to treatment
  serious TEAE: grade 3 disease progression
One patient, 600 mg two times per day cohort, unrelated to treatment
  serious TEAE: grade 2 ascites
One patient, 800 mg two times per day cohort, related to treatment
  serious TEAE: grade 3 allergic dermatitis
Two of 15 patients
  patients who discontinued M4112 treatment due to TEAEs: 13.3%
